Rows were chosen to be rich in hits. Some 1.8% of all compounds tested hit in one or more screens of this group.
NPY1 pot ag = potentiates or activates human NPY-Y1 receptor; P25929; NPY-Y1 expressing cells, potentiator/agonist activation; activation, % at 3.6 µM; actives 0.37% (n = 220,000); AID 1304; in the data active means activation above about 33%, passing the limit was not always enough;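 further: cells stimulated with NPY at EC10 then isoproterenol at EC100; 0% = low agonist plus stimulus and 100% = saturating agonist plus stimulus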
NPY-Y2 antag = NPY-Y2 (human) receptor antagonism; NPY-Y2 expressing cells, antagonist mode; actives 0.99% (n = 140,000); inhibition, % at 2.7 µM; P49146; in the data active means inhibition above about 17%;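 further: 0% = vehicle with agonist challenge and 100% = reference antagonist with challenge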
Target sequence (P49146 whole entry, looked up): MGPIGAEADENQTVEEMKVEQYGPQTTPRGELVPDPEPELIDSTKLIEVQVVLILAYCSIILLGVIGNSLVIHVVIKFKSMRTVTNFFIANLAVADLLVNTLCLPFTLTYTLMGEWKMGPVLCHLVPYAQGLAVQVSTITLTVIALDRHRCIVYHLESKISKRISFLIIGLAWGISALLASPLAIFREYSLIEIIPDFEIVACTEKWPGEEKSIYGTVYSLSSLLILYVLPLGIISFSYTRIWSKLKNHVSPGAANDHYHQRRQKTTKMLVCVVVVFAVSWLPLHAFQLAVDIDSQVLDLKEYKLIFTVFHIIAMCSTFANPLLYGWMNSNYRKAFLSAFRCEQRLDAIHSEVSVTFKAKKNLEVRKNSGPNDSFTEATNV
NPY2 pot ag = human NPY-Y2 potentiation or agonism, primary screen; P49146; cells expressing NPY-Y2, potentiator/agonist read-out; activation, % at 3.6 µM; actives 0.45% (n = 220,000); AID 1359; in the data active means activation above about 27%;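 further: cells stimulated with NPY near EC25 plus isoproterenol at EC100; 0% = vehicle plus submaximal agonist and 100% = vehicle plus saturating agonist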
NPY-Y1 antag = antagonists of human neuropeptide Y receptor Y1 | HEK293-CNG Y1 cells, membrane potential fluorescence; NPY at EC95, then isoproterenol | inhibition, % at 3.6 µM | actives 1% (n = 200,000) | AID 1040;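 active means inhibition above the campaign mean inhibition of all tested compounds plus 3 SD, cut at about 20% in these data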;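 further: 0% = DMSO wells given NPY plus isoproterenol and 100% = isoproterenol alone without NPY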
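material = HEK293 cells with Y1 receptor plus CNG channel | also added = NPY 25 nM then isoproterenol 1 µM plus Ro 20-1724 25 µM | schedule = dye 3 h, compound 60 min room temperature, stimulation 45 min | measured by = membrane potential fluorescence | benchmarks = high control isoproterenol alone, low control NPY with isoproterenol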
NPY-Y1 confirm = confirmation of human NPY-Y1 receptor potentiators or agonists | shares compounds with NPY1 pot ag | cell-based NPY-Y1 potentiator/agonist assay | activation, % at 3.6 µM | actives 20% (n = 280) | AID 1546; in the data active means activation above about 45%;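 further: cells challenged with NPY at its EC10 plus isoproterenol stimulus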
NPY-Y2 counter = potentiates or activates NPY-Y2, counter-screen for NPY-Y1 hits | shares compounds with NPY1 pot ag | HEK293-CNG cells, membrane-potential fluorescence (FLIPR), 1536-well | activation, % at 3.6 µM | actives 20% (n = 280) | AID 1649
NPY-Y1 ag = human NPY-Y1 agonism as potentiator counter-screen; shares compounds with NPY1 pot ag; HEK293 Y1-CNGC, membrane potential fluorescence, agonist mode; activation, % at 3.6 µM; actives 50% (n = 280); AID 1697;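 active means percent activation above the mean of DMSO-only control wells plus 3 SD of those wells, cut at about 18% in these data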;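 further: cells challenged with isoproterenol plus Ro 20-1724 with no NPY in test wells; Y1 agonism lowers isoproterenol-driven cAMP and reduces probe fluorescence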
NPY-Y2 ag = counter-screen for NPY-Y1 potentiators or agonists: agonists of NPY-Y2. activation, % at 3.6 µM. HEK293 Y2-CNGC, membrane potential fluorescence, agonist mode. actives 67% (n = 280). AID 1698. shares compounds with NPY1 pot ag;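 active means activation above the solvent-only control wells' mean plus 3 SD, cut at about 11% in these data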;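 further: 0% = DMSO with isoproterenol and 100% = 40 nM NPY maximal response; agonism lowers cAMP so well fluorescence drops in active wells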
CNGC inh 2 = counter-screen for NPY-Y1 potentiators or agonists: CNG channel inhibitors; inhibition, % at 3.6 µM; actives 42% (n = 280); AID 1704; shares compounds with NPY1 pot ag; HEK293-CNG parental, isoproterenol cAMP, membrane potential fluorescence;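 active means inhibition above the mean of stimulated solvent-only control wells plus 3 SD, cut at about 22% in these data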;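 further: 0% = isoproterenol-stimulated DMSO wells and 100% = unstimulated DMSO wells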
NPY-Y2 confirm = human NPY-Y2 potentiation or agonism, confirmation | shares compounds with NPY2 pot ag | cell-based NPY-Y2 potentiator/agonist assay | activation, % at 3.6 µM | actives 20% (n = 450) | AID 1539
NPY-Y1 potentiator = NPY-Y1 potentiation or agonism as NPY-Y2 counter-screen | actives 20% (n = 450) | Y1 HEK293-CNG cells, membrane potential fluorescence | shares compounds with NPY2 pot ag | activation, % at 3.6 µM; in the data active means activation above about 45%;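 further: cells stimulated with submaximal NPY then isoproterenol with phosphodiesterase inhibitor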
NPY-Y1 ag 2 = counter-screen for NPY-Y2 potentiators: agonists of human NPY-Y1 | shares compounds with NPY2 pot ag | HEK293 Y1-CNGC, membrane potential fluorescence, agonism | activation, % at 3.6 µM | actives 37% (n = 450) | AID 1702;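 active means activation above the mean of DMSO-only control wells plus 3 SD, cut at about 18% in these data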;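 further: cells stimulated with 1 µM isoproterenol plus the PDE inhibitor Ro 20-1724; 0% = isoproterenol with DMSO and no NPY and 100% = 40 nM NPY; Y1 agonists lower the membrane potential dye signal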
CNGC inh = cyclic nucleotide gated channel inhibition as counter-screen. shares compounds with NPY2 pot ag. HEK293-CNG parental, isoproterenol cAMP, membrane potential fluorescence. inhibition, % at 3.6 µM. actives 32% (n = 450). AID 1703;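 active means inhibition above the control-well mean plus 3 SD of those wells, cut at about 22% in these data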;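 further: 0% = DMSO with isoproterenol and 100% = DMSO without isoproterenol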
Y2 agonist ctr = activates human NPY-Y2 receptor in potentiator counter-screen; shares compounds with NPY2 pot ag; HEK293 Y2/CNGC cells, membrane potential fluorescence, agonist mode; activation, % at 3.6 µM; actives 56% (n = 450);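 active means activation above the mean of solvent-only control wells plus 3 SD, cut at about 10% in these data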;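 further: cells stimulated by isoproterenol with no NPY added so direct agonism is tested; 0% = DMSO with isoproterenol alone and 100% = NPY at EC100 plus isoproterenol; agonism lowers probe fluorescence through less cAMP and CNG channel opening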
* marks the source's active call; other numbers are inactive results; / = no result given. Unless noted, no stated cut-off is given here; in the data, active means activation above about 33%; inactive means the rest.

SMILES | NPY1 pot ag | NPY-Y2 antag | NPY2 pot ag | NPY-Y1 antag | NPY-Y1 confirm | NPY-Y2 counter | NPY-Y1 ag | NPY-Y2 ag | CNGC inh 2 | NPY-Y2 confirm | NPY-Y1 potentiator | NPY-Y1 ag 2 | CNGC inh | Y2 agonist ctr
O=C(NC1CCCCC1)Oc1cc2oc(=O)sc2cc1Cl | -15 | / | -11 | / | / | / | / | / | / | / | / | / | / | /
CC(=NCCC1=CCCCC1)c1c(O)n(-c2ccccc2)c(=O)[nH]c1=O | -9 | / | -7 | / | / | / | / | / | / | / | / | / | / | /
CC(CCc1ccccc1)NCCC#N (centres undefined) | 56* | / | 27 | / | 9 | 9 | 8 | 2 | -4 | / | / | / | / | /
O=c1cc(CN2CC=C(c3ccccc3)CC2)c2c(ccc3ccccc32)o1 | 70* | 5 | 64* | -7 | / | / | / | / | / | / | / | / | / | /
c1ccc(CCNCc2ccccc2)cc1 | -1 | 0 | -1 | 5 | / | / | / | / | / | / | / | / | / | /
CC(C)(C)c1cc([N+](=O)[O-])cc(C(C)(C)C)c1O | -1 | / | 45* | 7 | / | / | / | / | / | -8 | -48 | -34 | -25 | -7
CN(C)CCCN=Cc1c(O)n(CCc2ccccc2)c(=O)[nH]c1=O | 15 | 0 | 3 | 1 | / | / | / | / | / | / | / | / | / | /
O=C(Nc1ccncc1)c1cccn(Cc2ccccc2)c1=O | 20 | / | 34* | -4 | / | / | / | / | / | 2 | -33 | -25 | -15 | -10

Screening data deposited in PubChem by The Scripps Research Institute Molecular Screening Center.
